Source: ChEMBL document CHEMBL3044531, “Quantitative structure-antifungal activity relationships of some benzohydrazides against Botrytis cinerea” (2007)

Key:
Format in all cases: functional
Conditions in all cases: 144 h
Botrytis cinerea [1] = assay: Antifungal activity against Botryotinia fuckeliana assessed as radial growth inhibition at 50 ug/mL measured after 6 days
Method in brief: (§1)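 Radial growth inhibition of B. cinerea on glucose-malt-peptone agar (61 g/L, pH 6.5-7.0) in 9 cm dishes. Compound in acetone added to the medium at final 50-200 μg/mL, with equal acetone in the controls. A 5 mm mycelial disc from an actively growing culture was placed centrally. Growth was followed for 6 days; % inhibition from mean colony diameter versus untreated control. Triplicate, repeated at least three times.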

Botrytis cinerea [2] = assay: Antifungal activity against Botryotinia fuckeliana assessed as radial growth inhibition at 100 ug/mL measured after 6 days; method in brief: as §1
Botrytis cinerea [3] = assay: Antifungal activity against Botryotinia fuckeliana assessed as radial growth inhibition at 200 ug/mL measured after 6 days; method in brief: as §1

Compound | inhibition at 50 µg/mL (Botrytis cinerea [1]) [%] | inhibition at 100 µg/mL (Botrytis cinerea [2]) [%] | inhibition at 200 µg/mL (Botrytis cinerea [3]) [%]
O=C(NN(Cc1ccccc1)Cc1ccccc1)c1ccccc1I | 27 | 50 | 82
O=C(NN1CCCCC1)c1ccccc1F | 46 | 51 | 51
CN(C)NC(=O)c1ccccc1F | 12 | 22 | 32
CN(C)NC(=O)c1ccccc1I | 19 | 28 | 33
O=C(NN(Cc1ccccc1)Cc1ccccc1)c1ccccc1Cl | 31 | 42 | 86
O=C(NN1CCCCC1)c1ccccc1 [N-PIPERIDINOBENZAMIDE] | 37 | 43 | 45
Cc1ccccc1C(=O)NN(Cc1ccccc1)Cc1ccccc1 | 48 | 55 | 88
CN(C)NC(=O)c1ccccc1Cl | 0 | 0 | 33
COc1ccccc1C(=O)NN1CCCCC1 | 38 | 47 | 51
O=C(NN1CCCCC1)c1ccccc1I | 33 | 42 | 46
O=C(NN1Cc2ccccc2C1)c1ccccc1F | 42 | 50 | 91
O=C(NN1CCCCC1)c1ccccc1Cl | 36 | 40 | 57
CN(C)NC(=O)c1ccccc1 [N',N'-DIMETHYLBENZOHYDRAZIDE] | 24 | 45 | 51
O=C(NN(Cc1ccccc1)Cc1ccccc1)c1ccccc1 [N',N'-DIBENZYLBENZOHYDRAZIDE] | 10 | 42 | 44
